B1: Folylpolyglutamate synthase, mitochondrial (Homo sapiens), Q05932 (protein)
chain: MSRARSHLRAALFLAAASARGITTQVAARRGLSAWPVPQEPSMEYQDAVRMLNTLQTNAGYLEQVKRQRGDPQTQLEAMELYLARSGLQVEDLDRLNIIHVTGTKGKGSTCAFTECILRSYGLKTGFFSSPHLVQVRERIRINGQPISPELFTKYFWRLYHRLEETKDGSCVSMPPYFRFLTLMAFHVFLQEKVDLAVVEVGIGGAYDCTNIIRKPVVCGVSSLGIDHTSLLGDTVEKIAWQKGGIFKQGVPAFTVLQPEGPLAVLRDRAQQISCPLYLCPMLEALEEGGPPLTLGLEGEHQRSNAALALQLAHCWLQRQDRHGAGEPKASRPGLLWQLPLAPVFQPTSHMRLGLRNTEWPGRTQVLRRGPLTWYLDGAHTASSAQACVRWFRQALQGRERPSGGPEVRVLLFNATGDRDPAALLKLLQPCQFDYAVFCPNLTEVSSTGNADQQNFTVTLDQVLLRCLEHQQHWNHLDEEQASPDLWSAPSPEPGGSASLLLAPHPPHTCSASSLVFSCISHALQWISQGRDPIFQPPSPPKGLLTHPVAHSGASILREAAAIHVLVTGSLHLVGGVLKLLEPALSQ

Tests used:
MOLT-4 = test: Compound was evaluated for inhibition of MTX influx into MOLT-4 cells; type: functional, cell-based; details: Homo sapiens, read-out: I50
How it was run: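 MOLT-4 cells were grown in folate-free RPMI-1640 with 10% dialyzed FCS and 20 nM leucovorin, then resuspended in pH 7.4 Tris/bicarbonate buffer with 10 mM DTT at 37 °C. Test compound was added with TLC-purified ³H-MTX at t = 0. Timed aliquots were spun through 1-bromododecane, and pellets were NaOH-extracted and scintillation counted. Rates came from 4–5 linear points at ≤10 min.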

MCF7 = test: Compound was evaluated for inhibition of tumor cell growth in MCF-7 cell line; type: functional, cell-based; details: Homo sapiens, read-out: I50
How it was run: (§1)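 Cells were grown in folate-free RPMI 1640 with 10% dialyzed FCS and 20 nM leucovorin, seeding SW480 at 8000 and MCF-7 at 10000 cells/well. After 24 h at 37 °C and 5% CO₂, drug diluted in leucovorin-free medium was added to triplicate wells for 96 h. Growth was read by MTT reduction (1 h), followed by DMSO solubilization and absorbance.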

SW480 = test: Compound was evaluated for inhibition of tumor cell growth in SW/480 cell line; type: functional, cell-based; details: Homo sapiens, read-out: I50; how it was run: as §1
Thymidylate synthase [1] = target: Thymidylate synthase (Escherichia coli, UniProt C3SWJ7); test: Compound was evaluated for the inhibition of Escherichia coli Thymidylate Synthase; details: read-out: I50
Sequence of Thymidylate synthase (Escherichia coli, UniProt C3SWJ7) (C3SWJ7 whole entry): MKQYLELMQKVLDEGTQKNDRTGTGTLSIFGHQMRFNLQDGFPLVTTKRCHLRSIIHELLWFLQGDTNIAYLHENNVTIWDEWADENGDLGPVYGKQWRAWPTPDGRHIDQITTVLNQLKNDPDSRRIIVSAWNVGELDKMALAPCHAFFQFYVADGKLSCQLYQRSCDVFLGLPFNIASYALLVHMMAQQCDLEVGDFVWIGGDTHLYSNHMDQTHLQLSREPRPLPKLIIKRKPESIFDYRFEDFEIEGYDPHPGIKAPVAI

Thymidylate synthase [2] = target: Thymidylate synthase (Homo sapiens, UniProt P04818); test: Compound was evaluated for the inhibition of human Thymidylate Synthase; details: read-out: I50
Sequence of Thymidylate synthase (Homo sapiens, UniProt P04818) (P04818 whole entry): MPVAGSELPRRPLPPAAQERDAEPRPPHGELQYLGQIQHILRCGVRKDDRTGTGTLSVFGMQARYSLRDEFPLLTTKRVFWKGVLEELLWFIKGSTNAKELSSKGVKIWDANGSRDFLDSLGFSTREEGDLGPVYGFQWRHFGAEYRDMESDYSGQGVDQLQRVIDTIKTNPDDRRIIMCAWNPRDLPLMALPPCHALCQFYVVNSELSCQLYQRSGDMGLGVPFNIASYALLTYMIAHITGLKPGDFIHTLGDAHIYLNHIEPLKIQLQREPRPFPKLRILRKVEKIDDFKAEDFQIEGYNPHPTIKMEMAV

[3] = It is the ratio of relative maximum velocity to that of apparent kinetic constant
Manca = test: Compound was evaluated for inhibition of tumor cell growth in Manca human lymphoma cell line; type: functional, cell-based; details: read-out: I50
[4] = substrate: C#CCN(Cc1ccc(C(=O)NC(CCC(=O)O)C(=O)O)cc1)Cc1ccc2nc(C)nc(O)c2c1; test: Relative maximum velocity of Folyl-polyglutamate synthase (relative to control of 50 uM aminopterin); details: Sus scrofa
How it was run: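 Substrate activity was measured with partially purified hog liver FPGS, following an earlier published method. Vmax is expressed relative to a control of 50 μM aminopterin that was run in every experiment. Where activity was weak, relative velocity was reported at 200 μM substrate.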

Row | Molecule | IC50 (MOLT-4) | IC50 (MCF7) | IC50 (SW480) | IC50 (Thymidylate synthase [1]) | IC50 (Thymidylate synthase [2]) | Ratio [3] | IC50 (Manca) | Vmax [4]
1 | C#CCN(Cc1ccc(C(=O)NC(CCC(=O)O)C(=O)O)cc1)Cc1ccc2nc(C)nc(O)c2c1 (stereo unspecified) | 7 µM | > 100 µM | > 100 µM | 515 µM | 83 µM | 2.01 |  | 
2 | C#CCN(Cc1ccc(C(=O)NC(CCC(=O)O)C(=O)O)cc1)Cc1ccc2nc(N)nc(O)c2c1 (stereo unspecified) |  | > 100 µM | > 100 µM | 201 µM | 31 µM | 1.9 | > 80 µM | 
3 | C#CCN(Cc1ccc2[nH]c(N)nc(=O)c2c1)c1ccc(C(=O)NC(CCC(=O)O)C(=O)O)cc1 (stereo unspecified) | 28 µM | 0.8 µM | 0.8 µM |  |  |  | 0.56 µM | 
4 | Nc1nc(=O)c2c([nH]1)NCC(CNc1ccc(C(=O)N[C@H](CCC(=O)O)C(=O)O)cc1)N2C=O (stereo partly specified) | 3.5 µM |  |  |  |  |  |  | 
5 | C#CCN(Cc1ccc(C(=O)NC(CCC(=O)O)C(=O)O)cc1)Cc1ccc2c(c1)C(=O)CC(C)=N2 (stereo unspecified) |  |  | > 50 µM |  | 1.4 µM |  | > 600 µM | 
6 | C#CCN(Cc1ccc2c(c1)C(=O)N[C@H](C)N2)c1ccc(C(=O)NC(CCC(=O)O)C(=O)O)cc1 (stereo partly specified) |  |  | 0.6 µM | 1.5 µM | 0.43 µM |  |  | 
7 | C#CCN(Cc1ccc2c(c1)C(=O)C[C@H](C)N2)c1ccc(C(=O)NC(CCC(=O)O)C(=O)O)cc1 (stereo partly specified) | 4.5 µM | > 100 µM | > 100 µM | 1.88 µM | 24 µM |  |  | 
8 | C#CCN(Cc1ccc(C(=O)NC(CCC(=O)O)C(=O)O)cc1)Cc1ccc2ccnc(O)c2c1 (stereo unspecified) | 4.5 µM | 22 µM | > 100 µM |  | 0.74 µM | 0.38 | 9 µM | 
9 | Nc1nc(O)c2c(n1)NCC(CNc1ccc(C(=O)N[C@@H](CCC(=O)O)C(=O)O)cc1)N2 (stereo partly specified) |  |  |  |  |  | 32.1 |  | 
10 | CN(Cc1cnc2nc(N)nc(N)c2n1)c1ccc(C(=O)N[C@@H](CCC(=O)O)C(=O)O)cc1 [METHOTREXATE] | 1.4 µM |  |  |  |  |  |  | 
11 | Nc1nc(=O)c2nc(CNc3ccc(C(=O)N[C@@H](CCC(=O)O)C(=O)O)cc3)cnc2[nH]1 [FOLIC ACID] | > 100 µM |  |  |  |  | 0.77 |  | 
12 | C#CCN(Cc1ccc2nc(C)nc(O)c2c1)c1ccc(C(=O)NC(CCC(=O)O)C(=O)O)cc1 (stereo unspecified) | 1.5 µM | 0.007 µM | 0.05 µM | 0.045 µM | 0.01 µM | 1.33 | 0.013 µM | 
13 | B1 |  |  |  |  |  |  |  | 138%
